In ChEMBL document CHEMBL1155695, “Prenylated benzoic acid derivatives from Ferula kuhistanica” (2000):
Activity calls are given as the source filed them. No cut-off for these calls is given here.

Assays:
Format in all cases: functional
Homo sapiens [1] = species on record: Homo sapiens; test: Immunosuppressive activity against human peripheral mononuclear cells assessed as inhibition of LPS-stimulated IL4 production at 10 ug/mL
How it was run: (§1)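 Whole blood from healthy human volunteers was used as the cell source for the immunosuppression screen. Other details follow a previously published method.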

Homo sapiens [2] = species on record: Homo sapiens; test: Immunosuppressive activity against human peripheral mononuclear cells assessed as inhibition of LPS-stimulated IL2 production at 10 ug/mL; how it was run: as §1
Homo sapiens [3] = species on record: Homo sapiens; test: Immunosuppressive activity against human peripheral mononuclear cells assessed as inhibition of LPS-stimulated IFN-gamma production at 10 ug/mL; how it was run: as §1
[4] = Immunosuppressive activity against human peripheral mononuclear cells assessed as inhibition of LPS-stimulated IL2 production at 3 ug/mL; how it was run: as §1
[5] = Immunosuppressive activity against human peripheral mononuclear cells assessed as inhibition of LPS-stimulated IFN-gamma production at 3 ug/mL; how it was run: as §1
[6] = Immunosuppressive activity against human peripheral mononuclear cells assessed as inhibition of LPS-stimulated IL4 production at 3 ug/mL; how it was run: as §1
[7] = Immunosuppressive activity against human peripheral mononuclear cells assessed as inhibition of LPS-stimulated IL4 production at 0.3 ug/mL; how it was run: as §1
[8] = Immunosuppressive activity against human peripheral mononuclear cells assessed as inhibition of LPS-stimulated IL2 production at 0.3 ug/mL; how it was run: as §1
[9] = Immunosuppressive activity against human peripheral mononuclear cells assessed as inhibition of LPS-stimulated IFN-gamma production at 0.3 ug/mL; how it was run: as §1

**Q.** Which Activity (Homo sapiens [1]) does the source give for C/C(=C\Cc1cc(C(=O)O)ccc1O)CCC(O)[C@]1(C)CC[C@H](C(C)(C)O)O1 (stereo not given in full) here?
**A.** inactive

**Q.** What about the Activity (Homo sapiens [2]) of the same compound?
**A.** inactive

**Q.** What about the Activity (Homo sapiens [3]) of the same compound?
**A.** inactive

**Q.** Which results are given for CC(C)=CCCC(C)(O)C(O)CC/C(C)=C/Cc1cc(C(=O)O)ccc1O (stereo not given)?
**A.** Activity (Homo sapiens [1]): inactive; Activity (Homo sapiens [2]): inactive; Activity (Homo sapiens [3]): inactive

**Q.** What does the source list for C/C(=C\Cc1cc(C(=O)O)ccc1O)CC/C=C(\C)CCC(O)C(C)(C)O (racemic)?
**A.** Activity (Homo sapiens [1]): inactive; Activity (Homo sapiens [2]): inactive; Activity (Homo sapiens [3]): inactive

**Q.** Which inhibition at 3 µg/mL [4] does the source give for CC(C)=CCC/C(C)=C/CC[C@@]1(C)Oc2ccc(C(=O)O)cc2C[C@H]1O (racemic) [KUHISTANOL D] here?
**A.** 77.3%

**Q.** And the inhibition at 3 µg/mL [5]?
**A.** 61.8%

**Q.** And the inhibition at 3 µg/mL [6]?
**A.** 70.3%

**Q.** Which inhibition at 0.3 µg/mL [7] does the source give for C[C@]12C=CC(=O)C=C1CC[C@@H]1[C@@H]2[C@@H](O)C[C@@]2(C)[C@H]1CC[C@]2(O)C(=O)CO [PREDNISOLONE] here?
**A.** 55.3%

**Q.** And the inhibition at 0.3 µg/mL [8]?
**A.** 65.6%

**Q.** And the inhibition at 0.3 µg/mL [9]?
**A.** 60.2%
